The values below come from ChEMBL document CHEMBL4011648, “Adamantyl Antiestrogens with Novel Side Chains Reveal a Spectrum of Activities in Suppressing Estrogen Receptor Mediated Activities in Breast Cancer Cells” (J Med Chem, 2017).

For test [1], the target named is T1, Estrogen receptor (Homo sapiens) (UniProt P03372).
T1 sequence (whole entry): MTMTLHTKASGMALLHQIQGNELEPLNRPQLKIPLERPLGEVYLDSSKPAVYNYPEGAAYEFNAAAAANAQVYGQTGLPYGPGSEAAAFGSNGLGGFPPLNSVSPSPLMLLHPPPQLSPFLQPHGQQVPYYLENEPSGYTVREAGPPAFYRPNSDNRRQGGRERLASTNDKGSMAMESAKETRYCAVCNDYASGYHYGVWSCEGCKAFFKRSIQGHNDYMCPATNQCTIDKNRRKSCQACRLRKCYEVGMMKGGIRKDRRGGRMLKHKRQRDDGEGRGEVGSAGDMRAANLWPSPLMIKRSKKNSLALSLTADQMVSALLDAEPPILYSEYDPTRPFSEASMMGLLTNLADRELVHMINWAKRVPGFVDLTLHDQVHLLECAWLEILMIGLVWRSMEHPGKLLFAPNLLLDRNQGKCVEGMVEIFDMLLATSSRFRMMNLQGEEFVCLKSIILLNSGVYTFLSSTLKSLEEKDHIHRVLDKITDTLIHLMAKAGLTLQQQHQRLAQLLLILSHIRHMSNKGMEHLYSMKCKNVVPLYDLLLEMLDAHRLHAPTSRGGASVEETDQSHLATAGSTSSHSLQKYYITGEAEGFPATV
The experiment in a line: Downregulation of human ERalpha in human MCF-7 cells at 3 x 10^-8 M after 24 hrs by Western blot method. The test is classed as cell-based. Summed up:
(§1)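 MCF-7 cells treated 24 h at 3 × 10−10, 3 × 10−8 or 3 × 10−6 M; whole-cell extracts with protease/phosphatase inhibitors, 10% SDS-PAGE, nitrocellulose, probed with anti-ERα F10 and β-actin; ERα given as percent of vehicle.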

Test [2] addresses T1, Estrogen receptor (Homo sapiens). Briefly: Downregulation of ER-alpha levels in ER-positive human MCF-7 cells at 3 uM after 24 hrs by in-cell Western assay.
The target in test [3] is T2, Estrogen receptor (Homo sapiens, UniProt P03372).
T2 sequence (P03372 whole entry): T1 sequence (whole entry)
Briefly: Downregulation of human ERalpha in human MCF-7 cells after 24 hrs by in-cell Western immunoassay method. The test is classed as cell-based. Summed up:
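MCF-7 cells at 3000 cells/well treated 24 h (3 μM screen or dose-response); formaldehyde-fixed, Triton-permeabilized, stained with rabbit HC-20 anti-ERα overnight at 4 °C, IR secondary plus Cell Tag 700 normalization; in-cell Western imaging, ERα relative to vehicle, average of at least three independent experiments.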

The target in test [4] is T2, Estrogen receptor. Briefly: Downregulation of ERalpha in human MCF-7 cells assessed as reduction of estradiol-induced PgR mRNA levels after 24 hrs by RT-PCR method. The test is classed as cell-based. An outline of the steps:
(§2)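 MCF-7 cells in full medium (5% FBS) with 3 × 10−10 M E2, treated 24 h across a concentration range; TRIzol RNA, reverse transcription, SYBR green qPCR for GREB1, PgR or pS2 normalized to 36B4, fold change versus vehicle; mean ± SD of at least two independent experiments in triplicate.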

Test [5] deals with T1, Estrogen receptor (Homo sapiens). The experiment in a line: Downregulation of human ERalpha in human MCF-7 cells at 3 x 10^-6 M after 24 hrs by Western blot method. The test is classed as cell-based. An outline of the steps: as §1
A general note: Immunoblotting shows a protein as a band on a membrane.

Test [6] has as its system MCF7. Briefly: Antiproliferative activity against ER-positive human MCF7 cells at 3 uM after 6 days by WST-1 assay. The test is classed as functional. Summed up:
(§3)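 MCF-7 cells (ATCC), 6-day compound exposure; viability by WST-1 absorbance at 450 nm, expressed relative to vehicle-treated controls. Run in triplicate; 3 μM single-concentration screen values are averages of two to three independent experiments. Dose-response curves give IC50.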
On the technique in general: Tetrazolium dyes change colour on reduction, which living cells bring about.

Test [7] addresses T1, Estrogen receptor (Homo sapiens). Briefly: Displacement of [3H]estradiol from full-length human ERalpha receptor by scintillation counting relative to estradiol.
Test [8] deals with T2, Estrogen receptor. Briefly: Downregulation of ERalpha in human MCF-7 cells assessed as reduction of estradiol-induced pS2 mRNA levels after 24 hrs by RT-PCR method. The test is classed as cell-based. Summed up:
as §2

Test [9] deals with MCF7. The experiment in a line: Antiproliferative activity against ER-positive human MCF7 cells after 6 days by WST-1 assay. Format: functional, cell-based. The note with it: MCF7, 144 h. An outline of the steps:
as §3

The next test has as its system MDA-MB-231. Briefly: Antiproliferative activity against ERalpha-negative human MDA-MB-231 cells at 3 uM after 6 days by WST-1 assay. Format: functional, cell-based. An outline of the steps: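 ERα-negative MDA-MB-231 breast cancer cells screened for proliferation with compound at 3 μM; WST-1 read-out at 450 nm after 6 days, relative to vehicle.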
The target in test [10] is T2, Estrogen receptor. The experiment in a line: Displacement of [3H]estradiol from full-length human ERalpha receptor by scintillation counting. On the technique in general: Displacement assays read how much labelled ligand stays bound in the presence of the test substance.
The target of test [11] is T1, Estrogen receptor (Homo sapiens). Briefly: Downregulation of human ERalpha in human MCF-7 cells at 3 x 10^-10 M after 24 hrs by Western blot method. The test is classed as cell-based. Summed up: as §1
Test [12] deals with T2, Estrogen receptor. Briefly: Downregulation of ERalpha in human MCF-7 cells assessed as reduction of estradiol-induced GREB1 mRNA levels after 24 hrs by RT-PCR method. Format: cell-based. An outline of the steps: as §2

Activity calls are given as the source filed them. The calls are words filed in the database; no cut-off is given here.

Regarding `O=C(O)/C=C/c1ccc(C(=C2C3CC4CC(C3)CC2C4)c2ccc(O)cc2)cc1`, the outcome (in test [1]; in [2]; in [5]; with MCF7 [6]; in test [11]) was Active. Further, the IC50 (commonly the concentration at which inhibition is half-maximal) was determined as 0.017 µM on Estrogen receptor [3]; 0.5 µM at Estrogen receptor [4]; 0.5 µM on Estrogen receptor [8]; 0.031 µM in the test with MCF7 [9]; 0.5 µM on Estrogen receptor [12]. For the same compound, the RBA in test [7] stood at 51%. For the same compound, the result in the test on MDA-MB-231 was inactive. The Ki – broadly, a dissociation constant, usually derived from enzyme kinetics or from competition with a known ligand – at Estrogen receptor [10] was determined as 0.0004 µM.
`O=C(/C=C/c1ccc(C(=C2C3CC4CC(C3)CC2C4)c2ccc(O)cc2)cc1)NCCCO`: the result in [1], in [5] and in test [11] was Active. Besides, the IC50 against Estrogen receptor [3] worked out at 0.00053 µM; on Estrogen receptor [4] it was 0.05 µM; at Estrogen receptor [8], 0.05 µM; in the test on MCF7 [9], 0.0019 µM; on Estrogen receptor [12] it was 0.05 µM. In the test on MCF7 [6], this compound displayed an Activity of 30%. The compound further showed an RBA in test [7] of 47%. The result in the test on MDA-MB-231 was inactive.
